Measured values from ChEMBL document CHEMBL3877241 (J Med Chem, 2016).
pIC50: −log10 of the molar value.

Tests used:
[1] = Antiproliferative activity against human PC3 cells after 72 hrs by MTT assay; format: functional, cell-based; conditions: PC-3, 72 h
cells = format: functional, cell-based; conditions: Homo sapiens, HEL 92.1.7, 36 h
[2] = Antiproliferative activity against human Jurkat cells; format: functional, cell-based
[3] = Antiproliferative activity against human HL60 cells; format: functional, cell-based; conditions: HL-60
[4] = molecular target: T1, Tyrosine-protein kinase JAK2 (Homo sapiens, UniProt O60674); experiment: Inhibition of JAK2 (unknown origin) preincubated for 20 mins followed by [33P]ATP addition measured after 120 mins by Hotspot assay
T1 sequence (O60674 whole entry, the tested form may be a part): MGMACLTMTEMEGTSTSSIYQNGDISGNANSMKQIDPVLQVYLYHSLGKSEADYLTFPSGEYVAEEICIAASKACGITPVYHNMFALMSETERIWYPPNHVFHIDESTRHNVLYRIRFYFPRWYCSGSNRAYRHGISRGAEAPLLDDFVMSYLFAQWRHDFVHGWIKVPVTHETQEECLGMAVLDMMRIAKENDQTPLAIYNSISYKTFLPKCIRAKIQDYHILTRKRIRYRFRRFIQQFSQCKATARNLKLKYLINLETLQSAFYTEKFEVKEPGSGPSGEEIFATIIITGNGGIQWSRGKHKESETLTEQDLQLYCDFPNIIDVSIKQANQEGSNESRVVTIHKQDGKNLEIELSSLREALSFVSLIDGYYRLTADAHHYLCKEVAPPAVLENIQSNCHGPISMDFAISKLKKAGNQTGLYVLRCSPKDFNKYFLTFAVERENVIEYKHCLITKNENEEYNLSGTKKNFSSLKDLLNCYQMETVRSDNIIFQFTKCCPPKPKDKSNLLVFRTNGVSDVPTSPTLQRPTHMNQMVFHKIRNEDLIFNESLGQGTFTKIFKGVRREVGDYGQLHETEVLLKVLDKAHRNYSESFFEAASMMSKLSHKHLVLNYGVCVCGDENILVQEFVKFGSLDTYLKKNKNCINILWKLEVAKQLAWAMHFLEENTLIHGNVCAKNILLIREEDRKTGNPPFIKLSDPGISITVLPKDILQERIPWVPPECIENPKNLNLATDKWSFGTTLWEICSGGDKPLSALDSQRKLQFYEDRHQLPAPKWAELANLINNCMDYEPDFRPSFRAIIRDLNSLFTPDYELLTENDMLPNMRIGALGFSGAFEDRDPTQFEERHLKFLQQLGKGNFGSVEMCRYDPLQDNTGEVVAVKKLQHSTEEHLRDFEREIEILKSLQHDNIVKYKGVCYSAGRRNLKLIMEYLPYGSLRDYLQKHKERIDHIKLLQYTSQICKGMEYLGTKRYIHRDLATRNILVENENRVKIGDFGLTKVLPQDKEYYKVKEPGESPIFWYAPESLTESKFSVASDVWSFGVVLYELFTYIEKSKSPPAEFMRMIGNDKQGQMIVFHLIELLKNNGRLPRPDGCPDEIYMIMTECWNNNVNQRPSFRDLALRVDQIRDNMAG

[5] = molecular target: T2, Protein deacetylase HDAC6 (Homo sapiens, UniProt Q9UBN7); experiment: Inhibition of full length human recombinant N-terminal GST-tagged HDAC6 (1 to 1215 residues) expressed in sf9 cells preincubated with enzyme followed by fluorogenic Arg-His-Lys-Lys(Ac)-AMC substrate addition measured after 2 hrs by fluorescence assay
T2 sequence (Q9UBN7 whole entry): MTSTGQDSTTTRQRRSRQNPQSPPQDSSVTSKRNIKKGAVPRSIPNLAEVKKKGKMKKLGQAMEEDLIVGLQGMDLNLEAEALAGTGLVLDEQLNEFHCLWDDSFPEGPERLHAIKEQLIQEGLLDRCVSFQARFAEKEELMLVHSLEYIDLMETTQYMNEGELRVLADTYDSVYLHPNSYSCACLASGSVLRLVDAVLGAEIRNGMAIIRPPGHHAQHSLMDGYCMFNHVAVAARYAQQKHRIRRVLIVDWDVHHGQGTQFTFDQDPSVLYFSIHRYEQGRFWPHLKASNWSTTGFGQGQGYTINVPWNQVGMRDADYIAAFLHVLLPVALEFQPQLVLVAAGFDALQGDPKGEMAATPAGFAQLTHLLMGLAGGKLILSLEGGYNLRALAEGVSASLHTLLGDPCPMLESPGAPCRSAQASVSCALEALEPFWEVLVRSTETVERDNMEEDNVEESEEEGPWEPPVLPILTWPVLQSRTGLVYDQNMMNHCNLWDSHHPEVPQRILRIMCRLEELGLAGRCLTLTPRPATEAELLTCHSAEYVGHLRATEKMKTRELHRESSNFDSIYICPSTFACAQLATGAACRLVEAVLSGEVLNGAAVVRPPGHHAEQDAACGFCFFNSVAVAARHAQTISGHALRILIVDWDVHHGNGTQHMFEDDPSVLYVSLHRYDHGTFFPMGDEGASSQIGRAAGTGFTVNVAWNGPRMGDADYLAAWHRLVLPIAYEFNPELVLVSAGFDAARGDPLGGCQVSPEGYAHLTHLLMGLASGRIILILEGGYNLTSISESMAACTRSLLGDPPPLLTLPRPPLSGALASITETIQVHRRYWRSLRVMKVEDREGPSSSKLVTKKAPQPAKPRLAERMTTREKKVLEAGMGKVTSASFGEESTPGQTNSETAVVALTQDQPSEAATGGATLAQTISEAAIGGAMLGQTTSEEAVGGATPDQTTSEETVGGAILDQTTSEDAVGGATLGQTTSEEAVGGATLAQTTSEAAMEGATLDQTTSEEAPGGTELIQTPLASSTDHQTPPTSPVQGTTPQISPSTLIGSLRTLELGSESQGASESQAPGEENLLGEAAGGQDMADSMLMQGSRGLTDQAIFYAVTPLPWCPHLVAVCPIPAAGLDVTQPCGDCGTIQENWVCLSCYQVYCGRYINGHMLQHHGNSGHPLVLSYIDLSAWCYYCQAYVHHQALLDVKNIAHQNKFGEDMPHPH

[6] = Antiproliferative activity against human MDA-MB-231 cells after 72 hrs by MTT assay; format: functional, cell-based; conditions: MDA-MB-231, 72 h
[7] = Antiproliferative activity against human MCF7 cells after 72 hrs by MTT assay; format: functional, cell-based; conditions: MCF7, 72 h
[8] = Antiproliferative activity against human HCT116 cells after 72 hrs by MTT assay; format: functional, cell-based; conditions: HCT-116, 72 h
How it was run: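 MTT viability after 72 h exposure. Cells seeded at 2500/well and left 24 h before compound addition; DMSO at 0.5% v/v final. MTT added in FBS-free medium for 3 h at 37 °C, formazan dissolved in DMSO, absorbance read at 570 nm. IC50 from a sigmoidal fit of % viability vs log concentration; triplicates on separate occasions using two different stock solutions.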

[9] = molecular target: T1, Tyrosine-protein kinase JAK2; experiment: Inhibition of JAK2 (unknown origin)
[10] = molecular target: T3, Protein deacetylase HDAC6 (Homo sapiens) (UniProt Q9UBN7); experiment: Inhibition of full length human recombinant N-terminal GST-tagged HDAC6 (1 to 1215 residues) expressed in sf9 cells at 10 uM preincubated with enzyme followed by fluorogenic Arg-His-Lys-Lys(Ac)-AMC substrate addition measured after 2 hrs by fluorescence assay relative to control
T3 sequence (whole entry): T2 sequence (Q9UBN7 whole entry)

Histone deacetylase 1 = Histone deacetylase 1 (Homo sapiens, UniProt Q13547); experiment: Inhibition of full length human recombinant C-terminal FLAG/His-tagged HDAC1 (1 to 482 residues) expressed in sf21 cells preincubated with enzyme followed by fluorogenic Arg-His-Lys-Lys(Ac)-AMC substrate addition measured after 2 hrs by fluorescence assay
Sequence of Histone deacetylase 1 (Q13547 whole entry, the tested form may be a part): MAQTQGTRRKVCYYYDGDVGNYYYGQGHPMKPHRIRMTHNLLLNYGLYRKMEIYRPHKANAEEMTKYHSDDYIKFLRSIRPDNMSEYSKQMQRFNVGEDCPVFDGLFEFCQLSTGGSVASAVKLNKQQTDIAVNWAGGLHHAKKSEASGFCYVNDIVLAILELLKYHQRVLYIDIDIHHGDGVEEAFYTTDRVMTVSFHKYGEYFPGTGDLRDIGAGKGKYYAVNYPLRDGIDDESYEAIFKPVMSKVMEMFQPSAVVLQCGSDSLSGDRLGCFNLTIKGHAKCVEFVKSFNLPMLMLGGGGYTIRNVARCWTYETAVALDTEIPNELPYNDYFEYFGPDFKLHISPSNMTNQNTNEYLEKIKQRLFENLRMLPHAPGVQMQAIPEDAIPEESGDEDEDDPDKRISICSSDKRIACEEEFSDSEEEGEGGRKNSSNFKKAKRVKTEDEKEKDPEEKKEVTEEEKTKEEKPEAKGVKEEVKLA

[11] = Antiproliferative activity against human OPM2 cells after 48 hrs by CellTiter-Glo assay; format: functional, cell-based; conditions: OPM-2, 48 h
How it was run: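 OPM2 grown in RPMI 1640 with 10% FBS and penicillin/streptomycin at 37 °C, 5% CO2. Treated at 25,000 cells/well in triplicate for 48 h. Viability read by CellTiter-Glo luminescence. IC50 taken from a sigmoidal fit of % viability vs log concentration.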

[12] = Half life in rat liver microsomes at 3 uM preincubated for 5 mins followed by NADPH addition by LC-MS/MS analysis; format: ADME
How it was run: (§1)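 Male and female rat liver microsomes (0.3 mg protein/mL final) with compound at 3 μM final in 0.1 M phosphate buffer pH 7.4. Preincubated 5 min at 37 °C, then started with NADPH (1 mM final). Sampled at 0, 5, 10, 15, 30 and 45 min and quenched with cold acetonitrile containing internal standard. Read by LC-MS/MS; run in triplicate; midazolam (3 μM) as positive control.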

[13] = Antiproliferative activity against mouse TAMH cells after 24 hrs by CellTiter-Glo assay; format: ADME, cell-based
[14] = Apparent intrinsic clearance in rat liver microsomes at 3 uM preincubated for 5 mins followed by NADPH addition measured after 45 mins by LC-MS/MS analysis; format: ADME; conditions: read-out: CLH(app); how it was run: as §1
[15] = Therapeutic index, ratio of IC50 for mouse TAMH cells to IC50 for human cancer cells; conditions: cancer cell lines

pIC50 [4] | pIC50 [5] | Structure (SMILES) | pIC50 [1] | pIC50 [6] | pIC50 [7] | pIC50 [8] | also measured
7.52 | 8.64 | O=C(CCCCCCC(=O)Nc1ccc(NCCOc2ccc3cc2COC/C=C/COCc2cccc(c2)-c2ccnc(n2)N3)cc1)NO | < 4.00 | 5.46 |  |  | pIC50 (cells): < 5.70; pIC50 [2]: < 5.40; pIC50 [3]: < 5.40
9.01 | 6.05 | O=C(NO)C1CCN(CCOc2ccc3cc2COC/C=C/COCc2cccc(c2)-c2ccnc(n2)N3)CC1 | 5.55 | 5.47 | 5.77 | 5.92 | 
 |  | O=C(O)CCCCOc1ccc2cc1COC/C=C/COCc1cccc(c1)-c1ccnc(n1)N2 |  | 4.59 |  | 4.44 | pIC50 [9]: > 7.41
 |  | O=C(O)CCCCCC(=O)Nc1ccc(NCCOc2ccc3cc2COC/C=C/COCc2cccc(c2)-c2ccnc(n2)N3)cc1 |  |  |  |  | inhibition [10]: 20 to 24%
 | < 4.00 | O=C(O)c1ccc(OCCOc2ccc3cc2COC/C=C/COCc2cccc(c2)-c2ccnc(n2)N3)cc1 |  | 4.27 |  | 4.53 | pIC50 [9]: > 7.41
8.64 | 5.59 | O=C(O)CCCCCCC(=O)Nc1ccc(NCCOc2ccc3cc2COC/C=C/COCc2cccc(c2)-c2ccnc(n2)N3)cc1 |  |  |  | 5.57 | 
 | 4.35 | O=C(O)CCCCCOc1ccc2cc1COC/C=C/COCc1cccc(c1)-c1ccnc(n1)N2 |  | 4.70 |  | 4.39 | pIC50 [9]: > 7.41
8.37 | 7.55 | O=C(CCCCCOc1ccc2cc1COC/C=C/COCc1cccc(c1)-c1ccnc(n1)N2)NO | 5.09 | 5.09 | 5.32 | 5.59 | pIC50 (cells): < 5.70; pIC50 (Histone deacetylase 1): 5.39; pIC50 [2]: 5.54; pIC50 [3]: < 5.40
 | 5.00 | O=C(O)CCCCCCCOc1ccc2cc1COC/C=C/COCc1cccc(c1)-c1ccnc(n1)N2 | 4.64 | 4.77 | 4.56 | 5.09 | pIC50 [9]: > 7.41
8.59 | 5.55 | O=C(O)CCCCCCOc1ccc2cc1COC/C=C/COCc1cccc(c1)-c1ccnc(n1)N2 | 5.06 | 4.92 | 4.70 | 5.22 | 
8.77 | 6.40 | O=C(NO)c1ccc(NCCOc2ccc3cc2COC/C=C/COCc2cccc(c2)-c2ccnc(n2)N3)cc1 | 5.34 | 5.06 | 5.42 | 5.49 | 
 | < 4.00 | O=C(O)C1CCN(CCOc2ccc3cc2COC/C=C/COCc2cccc(c2)-c2ccnc(n2)N3)CC1 |  | 4.97 |  | 5.09 | pIC50 [9]: > 7.41
 |  | O=C(CCCCCCC(=O)Nc1ccccc1)NO [VORINOSTAT] |  |  |  | 5.73 | pIC50 [11]: 5.54; pIC50 [3]: 5.64
 | 6.29 | O=C(CCCOc1ccc2cc1COC/C=C/COCc1cccc(c1)-c1ccnc(n1)N2)NO | 5.34 | 5.23 | 5.56 | 5.44 | pIC50 (Histone deacetylase 1): 5.62
 |  | CN1CCc2c(c3ccccc3n2Cc2ccc(C(=O)NO)cc2)C1 [TUBASTATIN A] | 5.07 | 4.98 | 5.43 | 5.70 | pIC50 (cells): < 5.70; pIC50 [2]: < 5.40; pIC50 [3]: < 5.40
8.90 | 7.18 | O=C(NO)c1ccc(OCCOc2ccc3cc2COC/C=C/COCc2cccc(c2)-c2ccnc(n2)N3)cc1 | 5.80 |  |  |  | 
> 7.41 | 4.19 | O=C(O)c1ccc(NCCOc2ccc3cc2COC/C=C/COCc2cccc(c2)-c2ccnc(n2)N3)cc1 |  | 4.34 |  |  | 
7.33 |  | O=C(O)CCCOc1ccc2cc1COC/C=C/COCc1cccc(c1)-c1ccnc(n1)N2 |  | 4.27 |  | 3.91 | 
8.05 | 5.54 | O=C(NO)c1cccc(NCCOc2ccc3cc2COC/C=C/COCc2cccc(c2)-c2ccnc(n2)N3)c1 | < 4.00 | < 4.30 |  | 5.70 | 
8.61 | 6.97 | O=C(CCCCOc1ccc2cc1COC/C=C/COCc1cccc(c1)-c1ccnc(n1)N2)NO | 5.00 | 4.90 | 5.10 | 5.85 | pIC50 (Histone deacetylase 1): 5.51
 | 4.28 | O=C(O)c1cccc(NCCOc2ccc3cc2COC/C=C/COCc2cccc(c2)-c2ccnc(n2)N3)c1 |  | 4.67 |  | 4.23 | pIC50 [9]: > 7.41
8.30 | 7.80 | O=C(CCCCCCCOc1ccc2cc1COC/C=C/COCc1cccc(c1)-c1ccnc(n1)N2)NO | 5.00 | 5.19 | 5.02 | 5.21 | pIC50 (cells): < 5.70; pIC50 (Histone deacetylase 1): 5.63; half-life at 3 µM [12]: 21 to 23.4 min; pIC50 [2]: 5.61; pIC50 [13]: 5.28; CLint scaled at 3 µM [14]: 200 to 225 mL/min/kg; pIC50 [3]: < 5.40; selectivity ratio [15]: 1.8
8.16 | 8.60 | O=C(CCCCCC(=O)Nc1ccc(NCCOc2ccc3cc2COC/C=C/COCc2cccc(c2)-c2ccnc(n2)N3)cc1)NO | < 4.00 |  |  |  | pIC50 (cells): < 5.70; pIC50 [2]: < 5.40; pIC50 [3]: < 5.40
